The EternaBench riboswitch data

Test system: MS2 coat protein
Experiment: apparent Kd, MS2 coat protein; higher = weaker binding; RNA-MaP array; FMN 200 µM where present
Procedure, shortened: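 Green signal was scaled to red-channel RNA signal and control-cluster median Fmax, and the apparent Kd was taken as the median of filtered per-cluster binding-curve fits. The binding series used SNAP-549-labelled MS2 coat protein from 0.7 or 1.5 nM, doubling to 3 µM, on designs transcribed by stalled E. coli RNA polymerase on Illumina sequencing-chip clusters. Each series ran without and then with constant ligand in 100 mM Tris-HCl pH 7.5, 80 mM KCl, 4 mM MgCl2, BSA, DTT, yeast tRNA and Tween-20.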

[1] = designed as: OFF switch for flavin mononucleotide, no ligand
[2] = ligand present: flavin mononucleotide, designed as: OFF switch for flavin mononucleotide
[3] = designed as: ON switch for flavin mononucleotide, no ligand
[4] = ligand present: flavin mononucleotide, designed as: ON switch for flavin mononucleotide

Row | Sequence | apparent Kd [1] [nM] | apparent Kd [2] [nM] | apparent Kd [3] [nM] | apparent Kd [4] [nM]
1 | GGUGAGAGCAAGGAUAUGCAGAAGUGAGAAAGUGCAGAAGGUGCUACAUGAGGAUCACCCAUGUUGGAUGUGUU | 37.1 | 49.1 | – | –
2 | CCCAAACUUGGGCUUGGUGGUGCAUAGGAUAUCCUUGGACAUGAGGAUCACCCAUGUACAACUGUGGAGAAGGGUGCAGGACCU | – | – | 227 | 39.6
3 | CCUUGGAUUGAGGAUAUAUGAACCUUUACGGUUGUAGAAGGCAGGACAUGAGGAUCACCCAUGUGGUGGCGCUC | 1280 | 1010 | – | –
4 | GCAGGAUAAGUGAGGAUAUACCUCUGGAUACAGAGGUAGAAGGCACAUGAGGAUCACCCAUGUCUAUCACCUGC | 16 | 41.3 | – | –
5 | GUGGUCUGACAUGAGGAUCACCCAUGUGGAAUAAAUACGGGUUAGGAUAUCUUGAGGAUCACCCAAGAGAAGGGAUCGAUUGUU | – | – | 52.8 | 45
6 | CAGUACUGAGGAUAUACAUGAGGAUCACCCAUGUGUUCCAGCUAGGAAACUAGCACUUGUAGAAGGCAGUACUG | 24.6 | 267 | – | –
7 | GGGUACAUGAGGAUCACCCAUGUAACGUGGAUAAGCUAUAAUAGAAGGAUAAGAGGAGAUGAGGUAUAGGAUAUAUCAUGGGUG | 42.6 | 17.1 | – | –
8 | CUCUUGUGAGGAUAUCAGGUGUGCUAGCGUACUGGUACAUCUGAGAAGGCACAUGAGGAUCACCCAUGUUUCUA | 148 | 23.2 | – | –
9 | AACCAACAUGAGGAUCACCCAUGUCAACCCAAGGCAGGAUAUGCGAGAAUAACAAUGGGAGCAGAAGGGCCGACCU | – | – | 110 | 54.9
10 | GCACGACAUGUAGGAUAUCGAGCGCCGAGCGCUCGAGAAGGACAUGAGGAUCACCCAUGUAUUCUGAGUGAGCGAGGUCGUGCA | 45.7 | 393 | – | –
11 | CGUGUACGAGGAUAUAGAUUGAAUGACAUGAGGAUCACCCAUGUGAUCGAUCUAUUUGAUUUAGAAGGUGUACAUG | 14 | 16.9 | – | –
12 | UAGGUGUGAGGAUAUGGUAAAGAUAAGAUGAUGAAAGAACUCCAGAAGGCACAUGAGGAUCACCCAUGUAGAUG | 28 | 70.8 | – | –
13 | CAUGGAACAUAGGAUAUCUCGCGGCUAGGCUGCAGAGAAGGAUGUACAUGAGGAUCACCCAUGUAUGAUCCAAU | 18.9 | 28.2 | – | –
14 | UGUAUACAUGAGGAUCACCCAUGUCAACGUAGUCGAGGAUAUGGGCAGCCGUGAGGCGUACUAGAAGGCGAAGAGG | – | – | 337 | 110
15 | AGAAUUGUAGGAUAUACAUGAGGAUCACCCAUGUGGGAGGUGGAGCAUACAAGACGAGGUAGAAGGACAACGAC | 92.3 | 91.9 | – | –
16 | UGUAUAUAGGCAGGAUAUACAUGAAUAUAUAUGAUGUAGUAUGAUGUAACAUGAGGAUCACCCAUGUAGAAGGGCCAGUGUAUA | 73.8 | 144 | – | –
17 | UGGAACGUGUCAGGAUAUACAUGAGGAUCACCCAUGUAUAGGAAAUAGGCAGGGUCUCUUGCAUAGUAGAAGGGACGCGAUUGC | 6.58 | 7.75 | – | –
18 | CUGAGUAGUCAGGAUAUGCUGUACAAAAGUACAGCAGAAGGGAUUACAUGAGGAUCACCCAUGUUUUCUUCAUG | 56.1 | 137 | – | –
19 | UUCAGCUCGUCAGGAUAUACGUCACUGCUUCGGCAGUGUGGUAAGAUCACAUGAGGAUCACCCAUGUAGAAGGGACGAGCUGAC | 13.5 | 252 | – | –
20 | GCCAUCGUAUGAGGAUAUGGCACCGAAACGGUGCCAGAAGGCAUGUCGAUAGACAUGAGGAUCACCCAUGUAUUAACGAUGGCA | – | – | 1120 | 117
21 | GUAUAUAUAUAAGGAUAUAAGUCUAGGACAUGAGGAUCACCCAUGUGUGUCUUAGAAGGUAUAUAUGUAAUACUGUUACAGUAA | – | – | 64.8 | 14.2

Row | Sequence | apparent Kd [1] [nM] | apparent Kd [2] [nM] | apparent Kd [3] [nM] | apparent Kd [4] [nM]
22 | AGAAAGUCAGGAUAUCAGAAACUAGUCGAAACGACUAGAAAUGAGAAGGGACAUGAGGAUCACCCAUGUAAGAA | 29.7 | 43.4 | – | –
23 | UUGGCGCGAUCCUGGGUCUCACAUGAGGAUCACCCAUGUAGAGAGGAUAUGCAUAGGGCCCAAUGGCAGAAGGCUCUACAUGAG | 91.4 | 57.2 | – | –
24 | AAGAAACAUGAGGAUCACCCAUGUGAGGAUAUGAAAAAGAAAAGAAAAGAAAGAAGAAUCAGAAGGCACAAAGG | 30.8 | 45.1 | – | –
25 | AAAAUCACAUGAGGAUCACCCAUGUACCGAGCUAGGGCUACAUAGGAUAUGACAAGUAUAGCUUGUCAGAAGGGUGAGUCUCGC | – | – | 166 | 258
26 | AGCUACGUUUCGUAGCAGCUAGGUGAGGAUAUUAAAAUUUUCACAUGAGGAUCACCCAUGUAUGUGAAGAAGGCGCCUAGAAAG | – | – | 53.7 | 7.76
27 | UGUUUUUAUGUAAGGAUAUGGGUUUGGUUGCGGGCUUAGAAGGUACAUGAGGAUCACCCAUGUAUUUUGUGCAU | 31.6 | 35.5 | – | –
28 | UUGGACGUCGUAGGAUAUGUAGGAUAUUCCUACAUGAGGAUCACCCAUGUUGAGAUGGAAGAAGGACAGAAGGACGAUGUCCAU | – | – | 25.3 | 4.05
29 | GGUGCGUAUGUGAGGAUAUGCUGGUCCUUGGCUCAGCAGAAGGCACAUGAGGAUCACCCAUGUGGUGUCGUACC | 333 | 21.8 | – | –
30 | UUUACAUGAGGAUCACCCAUGUAUAGAACGGUUAAUUAAAGUGAGGAUAUACAUAAUUUUAAAUUGUAGAAGGCACUGGGUACA | – | – | 14.4 | 19.9
31 | GGAAAGCGAGGAUAUACAUGAGGAUCACCCAUGUAAACAAACAAACAAACAAACAAAUGUAGAAGGCGCAAAAC | 43.9 | 43 | – | –
32 | CACAGGGCAGGAUAUACGAACAUGUCGCCAGAUGUCAUGGUACAUGAGGAUCACCCAUGUAGAAGGGCGUUGAU | 50.5 | 52.8 | – | –
33 | CCGCCAUGAGGAUAUCCAUCUGGAUCAGACUAGAUCCUGAUGGAGAAGGGACAUGAGGAUCACCCAUGUUGCGG | 62.8 | 55.1 | – | –
34 | AGUUAUUCAGGAUAUGGUGUGUUAUACAUGAGGAUCACCCAUGUAGAUCCUGGUUAGGCCUCAGAAGGGAAUGUUA | 190 | 190 | – | –
35 | AAUAACAGAGGAUAUACUAUUUUAUGUGUUUGUUGUUUUGAACAUGAGGAUCACCCAUGUAGAAGGCUGAAUGA | 28.8 | 30.7 | – | –
36 | GGCGGUCGGGAGGAUAUUCGGGCUGUUUGGCUUGGAGAAGGCUCGACAUGAGGAUCACCCAUGUUAGUGUUCUU | 73.9 | 506 | – | –
37 | AAGUCUGUACGAGGAUAUCAGUUGUAUCUAGAUUCAACAUGAGGAUCACCCAUGUUGCAAUAGGGUGAGAAGGCGUGUGGGCAA | – | – | 101 | 25.3
38 | GGAAAUCAUGUAGGAUAUGCAUGGCGAAGCUACGCAGAAGGACAUGAGGAUCACCCAUGUGCUAGCUACCGGAUACGGUGGCAA | 78.8 | 288 | – | –
39 | GACUUGUCAGGAUAUCUUACAUUUGCAUCGUAGUUACCAUUGGAGAAGGGACAUGAGGAUCACCCAUGUUUGGU | 35.2 | 34.9 | – | –
40 | CUCUUGUGAGGAUAUGUAGGUUACGAGAGCAAAACGAACGGACAGAAGGUACAUGAGGAUCACCCAUGUGGGAU | 109 | 95.4 | – | –
41 | UCAUUUUUACAAGGAUAUCAAUAUAAUAUAAUAGCUACAUGAGGAUCACCCAUGUUUUAGCGUGGUGAGAAGGUGUAUUGUCGG | – | – | 89.5 | 63
42 | AGUGUCAUCGAGAAGGCCUCAACAUGAGGAUCACCCAUGUUGCAAAAUGGGAGGAUAUCGCGCGCAAAACUACGUUUCGUAGCA | – | – | 30.5 | 11.4
